Measured values taken from PMC6247954 (Cell, 2018).
One block for each compound: values may come before it.

Experiments:
[1] = test system: YB5 cells (silenced CMV-GFP); assay: GFP reactivation in YB5 measured by flow cytometry; format: cell-based, human; conditions: for GFP reactivation by GSK-3 inhibitors: YB5, multiple doses, single exposure for four days
YB5 cells [2] = assay: Time-course RNA-seq in YB5; format: cell-based, human; conditions: after excluding genes downregulated at 2hr/4hr
YB5 cells [3] = assay: qPCR of hypermethylated silenced genes in YB5; format: cell-based, human; conditions: for reactivation of SYNE1 and MGMT: YB5, 24hr treatment, qPCR
[4] = test system: GFP and GLDC expression in tumors; assay: Pharmacodynamics study in NSG mice; format: in vivo; conditions: two-week every other day treatment, qPCR
Outline: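 Six gender-matched 8–10-week-old NSG mice randomised to vehicle or drug. 2×10^6 cells injected into the flank. 20mg/kg test compound given i.p. every other day for two weeks, starting when tumours were palpable 9 days after engraftment. Tumours homogenised, total mRNA extracted, expression measured by qPCR; N=3, mean+SEM, Student's t-test.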

GSK-3β = GSK-3β (Homo sapiens, UniProt P49841); assay: Kinome screening of 250 kinases at 1μM; format: biochemical
Outline: (§1)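 Kinase assays were run by a contract lab on a microfluidic mobility-shift platform. Each target kinase was incubated with fluorescently labelled substrate and test compound in a standardized reaction mixture.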

[5] = test system: cancer cell lines vs normal lung fibroblast (IMR90); assay: Anti-proliferation assay; format: cell-based, human; conditions: four days after one-time exposure; 5μM HH1 or 0.1μM MC180295
Outline: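 Cells seeded in 96-well plates at 40% confluency. Medium refreshed next day, test compound added directly, then cultured two more days at 37°C. Drug-free medium on day four. Cells trypsinised on day 5, mixed 1:1 with trypan blue and counted on an automated counter. Each sample counted at least three times and averaged; triplicate wells per condition.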

YB5 = assay: Cell cycle analysis by propidium iodide staining; format: cell-based, human; conditions: four days after single exposure
Outline: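 YB5 cells received a single drug dose 24 h after seeding, with drug-free medium replaced three days later. They were analysed four days after treatment by propidium iodide staining and FACSCalibur flow cytometry. Sub-G1 fraction was taken as the apoptotic proportion. N=3.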

GSK-3α = GSK-3α (Homo sapiens, UniProt P49840); assay: Kinome screening of 250 kinases at 1μM; format: biochemical
Outline: as §1

[6] = test system: pSer2 of RNAPII CTD (CDK9 target); assay: Western Blot of CDK substrates after MC180295 treatment; format: cell-based; conditions: 2hrs treatment
SW48-luc cells = assay: i.p. SW48-luc model in NSG mice; format: in vivo
Outline: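 SW48 cells transfected with ffluc2-eGFP, GFP-positive cells sorted one week later and expanded. Cells injected i.p. into male and female age- and gender-matched NSG mice. Once tumour burden was seen by bioluminescence, mice randomised to 5–20mg/kg test compound or solvent i.p. every other day (3 vehicle, 5 treated). Imaged 5 min after i.p. D-luciferin. Endpoint: natural death or ascites; survival by log-rank (Mantel-Cox).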

HL60 cell line = assay: HL60 differentiation; format: cell-based, human; conditions: single dose exposure for four days
Outline: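 HL60 cells received one dose 24 h after seeding, drug-free medium on day 3, and analysis on day 4. Cells were washed and stained with PI plus FITC-CD11b or isotype IgG, then read on a Guava flow cytometer. Positive controls were 1μM ATRA and 1.25% DMSO.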

human T lymphocytes = assay: Humanized PBMC NSG mice; format: in vivo; conditions: 10 mg/kg or 20 mg/kg for 14 days
YB5 and HCT116 = assay: Soft agar colony formation assay; format: cell-based, human; conditions: single dose pre-exposure for four days
Outline: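 Cells were pretreated with a range of test compound concentrations, kept in drug for two more days, and switched to drug-free medium the day before seeding (four days total). 1000 cells were plated in Noble agar with 2x medium (20% FBS, 2% penicillin/streptomycin). Plates were grown two weeks at 37°C, then stained with 0.005% crystal violet in 10% EtOH.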

SW48 = assay: s.c. SW48 xenograft model in NSG mice; format: in vivo
Outline: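 2×10^6 SW48 cells injected s.c. into the flank of randomly assigned, gender-matched 8–10-week-old NSG mice. Once tumours were palpable, 20mg/kg test compound or vehicle given i.p. every other day, for 10 weeks. Tumour size measured by caliper (mean+SEM, Student's t-test); survival recorded in days.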

CDK1/2 substrates = assay: Western Blot of CDK substrates after MC180295 treatment; format: cell-based; conditions: 2hrs treatment
substrates of CDK4/6 = assay: as above; format: cell-based; conditions: 2hrs treatment
CDK9/CyclinT1 = CDK9/CyclinT1 (Homo sapiens, UniProt P50750); assay: Isotope kinase activity assay with recombinant CDK9/CyclinT1 and BRG1; format: biochemical; conditions: 1μM inhibitor, 32γ-ATP
Outline: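 Recombinant active full-length CDK9/Cyclin T1 (1.2 μg) pre-incubated 15 min with or without 1μM test compound. Purified BRG1 (0.8 μg) then added, 1 hr at 30 °C in KAS buffer containing 5μCi/μl 32γ-ATP. Reaction stopped by heating at 65 °C for 5 min.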

panel of 250 kinases = assay: Kinome screening of 250 kinases at 1μM; format: biochemical, human
Outline: as §1

ID8 = assay: ID8-VEGF-Defensin syngeneic ovarian cancer mouse model; format: in vivo
Outline: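 Female C57BL/6NHsd mice aged 7–8 weeks were injected i.p. with 2.5×10^5 ID8-VEGF-Defensin mouse ovarian cancer cells. From day 3, test compound (1 or 10 mg/kg) or vehicle (5% DMSO in PBS) was given i.p. every 3 days for the whole experiment. Groups were randomly assigned.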

CDK4 = conditions: read-out: IC50 for CDK4; ref Asghar et al., 2015; cited from earlier work
CDK9 = conditions: read-out: IC50 for CDK9; ref Asghar et al., 2015; cited from earlier work
CDK1 = conditions: read-out: IC50 for CDK1; ref Asghar et al., 2015; cited from earlier work

Chain of CDK9/CyclinT1 (P50750 whole entry): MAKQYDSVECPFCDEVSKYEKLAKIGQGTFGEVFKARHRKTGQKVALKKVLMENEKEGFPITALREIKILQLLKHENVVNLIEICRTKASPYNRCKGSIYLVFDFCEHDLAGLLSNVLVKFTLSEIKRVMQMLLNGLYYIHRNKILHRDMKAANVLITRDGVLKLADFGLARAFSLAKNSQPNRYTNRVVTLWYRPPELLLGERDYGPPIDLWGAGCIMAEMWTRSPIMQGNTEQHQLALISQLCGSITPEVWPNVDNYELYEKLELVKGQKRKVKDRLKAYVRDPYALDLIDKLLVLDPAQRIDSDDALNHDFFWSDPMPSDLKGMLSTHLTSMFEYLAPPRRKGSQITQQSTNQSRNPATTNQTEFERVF
Chain of CDK9/CyclinT1 (O60563 whole entry partner): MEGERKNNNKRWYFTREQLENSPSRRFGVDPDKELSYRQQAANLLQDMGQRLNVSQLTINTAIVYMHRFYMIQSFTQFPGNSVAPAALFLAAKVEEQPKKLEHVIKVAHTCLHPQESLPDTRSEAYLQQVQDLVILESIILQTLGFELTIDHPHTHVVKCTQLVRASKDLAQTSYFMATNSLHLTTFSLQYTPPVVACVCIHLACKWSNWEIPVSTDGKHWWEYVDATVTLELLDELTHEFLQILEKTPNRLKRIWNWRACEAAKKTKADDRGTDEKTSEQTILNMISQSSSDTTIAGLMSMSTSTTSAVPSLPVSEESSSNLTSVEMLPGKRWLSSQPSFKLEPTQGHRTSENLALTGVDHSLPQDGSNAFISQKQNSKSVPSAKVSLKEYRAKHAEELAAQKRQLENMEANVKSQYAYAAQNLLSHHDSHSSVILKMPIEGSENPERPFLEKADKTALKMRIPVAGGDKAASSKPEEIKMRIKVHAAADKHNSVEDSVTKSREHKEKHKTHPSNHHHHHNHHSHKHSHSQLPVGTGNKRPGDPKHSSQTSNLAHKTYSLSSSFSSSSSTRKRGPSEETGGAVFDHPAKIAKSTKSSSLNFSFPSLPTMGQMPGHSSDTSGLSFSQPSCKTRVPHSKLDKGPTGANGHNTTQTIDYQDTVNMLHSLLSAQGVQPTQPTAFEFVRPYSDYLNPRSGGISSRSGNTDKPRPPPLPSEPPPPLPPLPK
Chain of GSK-3β (P49841 whole entry): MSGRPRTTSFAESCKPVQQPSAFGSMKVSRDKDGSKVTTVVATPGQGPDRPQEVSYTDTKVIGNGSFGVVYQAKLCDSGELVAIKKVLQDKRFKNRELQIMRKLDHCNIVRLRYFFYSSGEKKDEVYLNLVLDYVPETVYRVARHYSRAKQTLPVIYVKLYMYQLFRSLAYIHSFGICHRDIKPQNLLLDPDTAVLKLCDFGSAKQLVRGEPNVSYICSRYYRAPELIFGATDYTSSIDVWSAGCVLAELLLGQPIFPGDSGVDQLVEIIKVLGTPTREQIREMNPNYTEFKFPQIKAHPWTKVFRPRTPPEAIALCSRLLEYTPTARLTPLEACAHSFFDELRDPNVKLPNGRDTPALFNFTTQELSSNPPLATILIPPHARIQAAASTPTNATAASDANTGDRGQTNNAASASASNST
Chain of GSK-3α (P49840 whole entry): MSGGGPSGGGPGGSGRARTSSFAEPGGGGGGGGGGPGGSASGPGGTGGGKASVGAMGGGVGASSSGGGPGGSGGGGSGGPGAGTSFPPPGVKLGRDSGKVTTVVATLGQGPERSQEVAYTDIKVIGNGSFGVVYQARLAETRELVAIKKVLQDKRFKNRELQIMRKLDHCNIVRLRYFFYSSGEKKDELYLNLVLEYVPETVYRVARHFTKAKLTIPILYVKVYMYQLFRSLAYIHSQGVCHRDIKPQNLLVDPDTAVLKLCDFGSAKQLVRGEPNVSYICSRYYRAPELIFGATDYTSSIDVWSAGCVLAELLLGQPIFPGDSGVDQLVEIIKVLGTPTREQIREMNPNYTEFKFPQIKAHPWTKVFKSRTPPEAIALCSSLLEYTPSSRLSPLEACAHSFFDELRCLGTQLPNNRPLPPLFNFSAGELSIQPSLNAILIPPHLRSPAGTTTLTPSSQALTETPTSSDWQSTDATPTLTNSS

Structure (SMILES): Cc1c[nH]c(-c2cnc(NCCNc3ccc(C#N)cn3)nc2-c2ccc(Cl)cc2Cl)n1 [CHR99021]
- GFP reactivation by GSK-3 inhibitors [1]: no GFP reactivation

Structure (SMILES): Nc1ncn([C@H]2C[C@H](O)[C@@H](CO)O2)c(=O)n1 [DAC, decitabine]
- silenced genes (RPKM < 0.31) up (YB5 cells [2]): 1238 genes
- time to reactivation of hypermethylated genes (YB5 cells [3]; YB5, daily 100nM, for most genes): at least 24 hrs

Structure (SMILES): [Cl-].[Li+] [LiCl]
- GFP reactivation by GSK-3 inhibitors [1]: no GFP reactivation

Structure (SMILES): Nc1nc(N[C@H]2CC3CCC2C3)sc1C(=O)c1ccccc1[N+](=O)[O-] (stereo partly drawn) [MC180295, (4-amino-2-(((2S)-bicyclo[2.2.1]heptan-2-yl)amino)thiazol-5-yl)(2-nitrophenyl)methanone]
- reactivation of GFP and GLDC in tumors [4]: reactivated GFP and GLDC in a dose dependent manner
- inhibition of GSK-3β (GSK-3β): inhibited
- reduction of proliferation, cancer cells compared to IMR90 [5]: more effective in reducing proliferation of cancer cells
- cell cycle arrest (YB5): no cell cycle arrest
- sub-G1 subpopulation (YB5): an increase in the sub-G1 subpopulation
- inhibition of GSK-3α (GSK-3α): inhibited
- dephosphorylation of Ser2 (pSer2) [6]: dephosphorylated at nanomolar doses
- body weights (SW48-luc cells; every other day treatment): did not affect body weights
- survival of the mice (SW48-luc cells; i.p. every other day, log-rank test): significantly extend survival
- induction of differentiation marker CD11b (HL60 cell line): significant induction
- killing of human T lymphocytes in vivo (human T lymphocytes): did not kill human T lymphocytes
- ratio of CD4 and CD8 T cells in vivo (human T lymphocytes): did not affect the ratio of CD4 and CD8 T cells
- reduction of colony formation in soft agar (YB5 and HCT116): 30–80%
- mouse survival (SW48; 20mg/kg i.p. qod): improved mouse survival
- toxicity as measured by body weight (SW48; 20mg/kg qod): without causing overt toxicity
- tumor growth (SW48; 20mg/kg qod): tumors grew slower
- effect on CDK1/2 substrates (CDK1/2 substrates): not affected at all
- effect on substrates of CDK4/6 (substrates of CDK4/6): only affected at substantially higher doses
- GFP+ cells ([1]; YB5, 500nM, four days after single dose): ~ 60%
- concentration active for GFP reactivation ([1]; YB5, four days after single dose): 50 nM
- phosphorylation of RNA-Pol-ll CTD, BRG1 and CDK9 by CDK9 (CDK9/CyclinT1): unphosphorylated after CDK9 inhibition
- selectivity within the human kinome (panel of 250 kinases): highly selective against CDKs

Structure (SMILES): O=C(/C=C/N1C[C@H]2C[C@@H]1CN2c1ccccn1)c1ccccc1O [PFI-3]
- effect on GFP activation by CDK9 inhibitors ([1]; YB5, 72hr daily pretreatment followed by 24hr co-treatment with HH1 or iCDK9): inhibited GFP activation by CDK9 inhibitors in a dose-dependent manner

Structure (SMILES): CC(C)(C)c1cnc(CSc2cnc(NC(=O)C3CCNCC3)s2)o1 [SNS-032]
- survival (ID8; 10mg/kg): extended survival
- tumor burden (ascites fluid) (ID8; 10mg/kg): reduced tumor burden
- activated dendritic cells (CD80/CD86+ and CD11c/MHCII+) in the tumor microenvironment (ID8; flow cytometry of ascites): increased populations of activated dendritic cells
- immune cells (CD45+) and T cells (CD3+) in the tumor microenvironment (ID8; flow cytometry of ascites): increased populations of immune cells (CD45+) and T cells (CD3+)
- tumor growth (SW48; 20mg/kg qod): tumors grew slower

- phosphorylation of RNA-Pol-ll CTD, BRG1 and CDK9 by CDK9 (CDK9/CyclinT1): unphosphorylated after CDK9 inhibition
Structure (SMILES): CN1CC[C@H](c2c(O)cc(O)c3c(=O)cc(-c4ccccc4Cl)oc23)[C@H](O)C1 [flavopiridol]
- reactivation of SYNE1 and MGMT (YB5 cells [3]): led to gene reactivation

Structure (SMILES): NC1CCC(Nc2cc(-c3cccc(NCc4cccc(F)c4)n3)c(Cl)cn2)CC1 (centres unmarked) [iCDK9]
- reactivation of SYNE1 and MGMT (YB5 cells [3]): led to gene reactivation
